Measurements from the M2OR odorant receptor database.

What was measured:
Details in all cases: stereoisomer not certain
OR2A1 (Homo sapiens) = biological target: T1, OR2A1 (Homo sapiens) (UniProt Q8NGT9)
T1 sequence (whole entry): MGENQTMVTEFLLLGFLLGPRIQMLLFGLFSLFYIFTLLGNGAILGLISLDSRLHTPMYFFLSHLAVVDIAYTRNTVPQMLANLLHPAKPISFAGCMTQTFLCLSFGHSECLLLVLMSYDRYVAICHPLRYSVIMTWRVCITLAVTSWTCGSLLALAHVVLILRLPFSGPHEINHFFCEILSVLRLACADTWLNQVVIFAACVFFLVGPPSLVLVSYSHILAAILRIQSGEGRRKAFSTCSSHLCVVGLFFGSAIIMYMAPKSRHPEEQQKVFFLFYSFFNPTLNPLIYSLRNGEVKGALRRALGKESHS
Outline: (§1)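 Values were gathered from published papers (main text and supplementary material), with extra details requested from the original authors when needed, and checked for typos and inconsistencies. Each receptor–molecule pair is called responsive (active) if the original authors judged the measured signal statistically different from baseline, and non-responsive (inactive) otherwise. Assay methods varied by source, often transient mammalian cell-line luciferase assays. Recorded details include cell line, G-protein, co-transfected protein and tags.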

OR2A1 S168C = test system: OR2A1 S168C
Outline: as §1

OR2A1 T73A R74C S168C = test system: OR2A1 T73A R74C S168C
Outline: as §1

OR2A12 (Homo sapiens) = OR2A12 (Homo sapiens) (UniProt Q8NGT7)
Outline: as §1

OR2A14 (Homo sapiens) = OR2A14 (Homo sapiens) (UniProt Q96R47)
Outline: as §1

OR2A2 (Homo sapiens) = OR2A2 (Homo sapiens) (UniProt Q6IF42)
Outline: as §1

OR2A25 (Homo sapiens) = OR2A25 (Homo sapiens) (UniProt A4D2G3)
Outline: as §1

OR2A2 = test system: OR2A2
Outline: as §1

OR2A4 (Homo sapiens) = OR2A4 (Homo sapiens) (UniProt O95047)
Outline: as §1

OR2A5 (Homo sapiens) = OR2A5 (Homo sapiens) (UniProt Q96R48)
Outline: as §1

Measured: odorant receptor agonist call

Chain of OR2A25 (Homo sapiens) (A4D2G3 whole entry): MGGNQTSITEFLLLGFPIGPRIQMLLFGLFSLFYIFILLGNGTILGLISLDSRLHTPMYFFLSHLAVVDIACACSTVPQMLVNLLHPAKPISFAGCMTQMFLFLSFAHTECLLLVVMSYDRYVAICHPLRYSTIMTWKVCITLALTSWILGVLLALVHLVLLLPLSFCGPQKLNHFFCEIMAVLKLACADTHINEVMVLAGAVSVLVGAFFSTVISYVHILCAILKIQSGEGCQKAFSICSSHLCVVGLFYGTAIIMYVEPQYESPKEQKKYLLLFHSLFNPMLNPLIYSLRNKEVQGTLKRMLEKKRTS
Chain of OR2A12 (Homo sapiens) (Q8NGT7 whole entry): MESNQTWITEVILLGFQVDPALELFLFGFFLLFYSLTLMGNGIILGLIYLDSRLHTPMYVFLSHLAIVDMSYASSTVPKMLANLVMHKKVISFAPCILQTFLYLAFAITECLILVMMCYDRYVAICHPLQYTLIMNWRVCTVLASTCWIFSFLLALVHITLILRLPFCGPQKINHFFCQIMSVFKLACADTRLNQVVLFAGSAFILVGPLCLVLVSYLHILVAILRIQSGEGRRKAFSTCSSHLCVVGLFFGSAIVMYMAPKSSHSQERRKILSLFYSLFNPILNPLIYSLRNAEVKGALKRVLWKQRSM
Chain of OR2A5 (Homo sapiens) (Q96R48 whole entry): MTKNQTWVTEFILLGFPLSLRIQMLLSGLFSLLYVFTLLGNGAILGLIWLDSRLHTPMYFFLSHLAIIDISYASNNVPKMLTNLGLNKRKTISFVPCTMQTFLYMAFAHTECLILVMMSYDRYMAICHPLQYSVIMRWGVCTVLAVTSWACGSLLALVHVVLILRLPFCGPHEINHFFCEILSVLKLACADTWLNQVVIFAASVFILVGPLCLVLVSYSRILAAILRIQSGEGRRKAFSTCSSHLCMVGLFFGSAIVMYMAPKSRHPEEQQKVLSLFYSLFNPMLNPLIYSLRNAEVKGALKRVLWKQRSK
Chain of OR2A14 (Homo sapiens) (Q96R47 whole entry): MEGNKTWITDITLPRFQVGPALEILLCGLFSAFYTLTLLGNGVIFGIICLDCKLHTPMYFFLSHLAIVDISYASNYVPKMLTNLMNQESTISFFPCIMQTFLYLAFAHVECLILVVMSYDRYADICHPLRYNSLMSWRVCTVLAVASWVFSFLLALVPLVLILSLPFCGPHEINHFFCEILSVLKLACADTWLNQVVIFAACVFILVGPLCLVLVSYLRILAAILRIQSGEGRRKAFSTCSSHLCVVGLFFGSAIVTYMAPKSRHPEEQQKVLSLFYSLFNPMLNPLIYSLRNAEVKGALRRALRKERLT
Chain of OR2A2 (Homo sapiens) (Q6IF42 whole entry): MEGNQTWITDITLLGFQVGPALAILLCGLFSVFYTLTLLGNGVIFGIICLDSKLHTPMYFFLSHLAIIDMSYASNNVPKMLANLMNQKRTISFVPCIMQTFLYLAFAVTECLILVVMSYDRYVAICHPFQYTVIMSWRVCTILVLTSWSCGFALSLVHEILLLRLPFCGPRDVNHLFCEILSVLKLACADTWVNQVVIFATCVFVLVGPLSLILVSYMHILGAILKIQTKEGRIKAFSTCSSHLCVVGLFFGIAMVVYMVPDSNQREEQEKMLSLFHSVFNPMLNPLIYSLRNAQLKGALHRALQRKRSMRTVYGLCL
Chain of OR2A4 (Homo sapiens) (O95047 whole entry): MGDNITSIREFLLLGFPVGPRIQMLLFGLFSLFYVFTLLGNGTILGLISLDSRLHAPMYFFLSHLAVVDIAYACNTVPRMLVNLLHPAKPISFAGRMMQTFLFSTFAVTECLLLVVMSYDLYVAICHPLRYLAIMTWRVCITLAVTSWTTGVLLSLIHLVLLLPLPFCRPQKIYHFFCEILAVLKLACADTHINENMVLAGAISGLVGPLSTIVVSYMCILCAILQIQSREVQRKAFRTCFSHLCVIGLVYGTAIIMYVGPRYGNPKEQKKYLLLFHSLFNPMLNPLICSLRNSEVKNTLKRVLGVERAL
Chain of OR2A1 S168C (as listed by the source, stated change not applied): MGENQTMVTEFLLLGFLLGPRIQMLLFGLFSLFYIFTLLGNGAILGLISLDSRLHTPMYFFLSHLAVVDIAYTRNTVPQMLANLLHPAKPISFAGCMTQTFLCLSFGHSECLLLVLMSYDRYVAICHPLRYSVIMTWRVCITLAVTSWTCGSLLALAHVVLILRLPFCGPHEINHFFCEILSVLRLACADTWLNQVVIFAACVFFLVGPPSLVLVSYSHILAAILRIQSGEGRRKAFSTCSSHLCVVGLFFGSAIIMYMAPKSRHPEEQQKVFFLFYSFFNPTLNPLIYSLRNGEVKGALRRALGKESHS
Chain of OR2A2 (as listed by the source): as the sequence (Q6IF42 whole entry) above, with F280L counted along it

C=CCOC(=O)Cc1ccccc1
inactive: OR2A1 (Homo sapiens) | OR2A1 S168C | OR2A1 T73A R74C S168C | OR2A12 (Homo sapiens) | OR2A14 (Homo sapiens) | OR2A2 (Homo sapiens) | OR2A25 (Homo sapiens) | OR2A2 | OR2A4 (Homo sapiens) | OR2A5 (Homo sapiens)

COc1ccc(C=O)cc1
inactive: OR2A1 (Homo sapiens)

Cc1c([N+](=O)[O-])c(C)c([N+](=O)[O-])c(C(C)(C)C)c1[N+](=O)[O-]
inactive: OR2A1 (Homo sapiens) | OR2A12 (Homo sapiens) | OR2A14 (Homo sapiens) | OR2A2 (Homo sapiens) | OR2A25 (Homo sapiens) | OR2A4 (Homo sapiens) | OR2A5 (Homo sapiens)

Cc1cccc(C)c1
inactive: OR2A1 (Homo sapiens)
